Reference: ChEMBL document CHEMBL1124433 (J Med Chem, 1989)

What was measured:
[1] = test system: L1210; assay: Concentration that inhibits the proliferation of L1210 cells by 50%; type: functional, cell-based; conditions: Mus musculus
In short: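 L1210 murine leukemia cells were incubated with drug at various concentrations for 60 min at 37 °C. Colonies were stained with tetrazolium and counted; cloning efficiency is 8-10%. IC50 is the drug concentration in the agar giving 50% fewer colonies.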

[2] = test system: DNA topoisomerase 1 (Bos taurus); assay: Concentration that produces 50% DNA cleavage mediated by DNA topoisomerase I; neg= negative is no enzyme mediated DNA cleavage at the highest conc tested at 50 uM
[3] = test system: DNA topoisomerase 1 (Bos taurus); assay: Concentration that produces 50% DNA cleavage mediated by DNA topoisomerase I
[4] = test system: L1210; assay: Protein associated single strand breaks, measured after cell lysis and proteinase K treatment at 35 uM concentration of the compound; type: functional, Mus musculus
In short: (§1)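 L1210 cells were exposed to compound for 1 h and DNA strand breaks were measured by alkaline elution, expressed as rad equivalents. Protein-associated breaks were read after cell lysis plus proteinase K treatment. Non-protein-associated breaks were read after lysis without proteinase K.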

[5] = test system: L1210; assay: Non-protein associated single strand breaks, measured after cell lysis in the absence of proteinase K treatment at 35 uM concentration of the compound; type: functional, Mus musculus; in short: as §1
[6] = test system: L1210; assay: Non-protein associated single strand breaks, measured after cell lysis in the absence of proteinase K treatment at 3.5 uM concentration of the compound; type: functional, Mus musculus; in short: as §1
[7] = test system: L1210; assay: Protein associated single strand breaks, measured after cell lysis and proteinase K treatment at 2 uM concentration of the compound; type: functional, Mus musculus
In short: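 L1210 cells exposed to drug for 1 h, then alkaline elution. Lysis followed by proteinase K treatment to score protein-associated single-strand breaks. Expressed as rad equivalents.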

[8] = test system: L1210; assay: Non-protein associated single strand breaks, measured after cell lysis in the absence of proteinase K treatment at 2 uM concentration of the compound; type: functional, Mus musculus
In short: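 L1210 cells exposed to drug for 1 h, then alkaline elution. Cells lysed without proteinase K treatment to score single-strand breaks not bound to protein. Expressed as rad equivalents.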

[9] = test system: L1210; assay: Protein associated single strand breaks, measured after cell lysis and proteinase K treatment at 10 uM concentration of the compound; type: functional, Mus musculus; in short: as §1
[10] = test system: L1210; assay: Non-protein associated single strand breaks, measured after cell lysis in the absence of proteinase K treatment at 10 uM concentration of the compound; type: functional, Mus musculus; in short: as §1
[11] = test system: DNA topoisomerase 1 (Bos taurus); assay: Concentration that produces 50% DNA cleavage mediated by topoisomerase I; neg= negative is no enzyme mediated DNA cleavage at the highest conc tested at 50 uM
[12] = test system: L1210; assay: Non-protein associated single strand breaks, measured after cell lysis in the absence of proteinase K treatment at 20 uM concentration of the compound; type: functional, Mus musculus; in short: as §1
[13] = test system: L1210; assay: Protein associated single strand breaks, measured after cell lysis and proteinase K treatment at 20 uM concentration of the compound; type: functional, Mus musculus; in short: as §1

Row | IC50 [1] | SMILES | CC50 [2] | other results
1 | > 5.9 µM | CCC1OC(=O)c2c1cc1n(c2=O)Cc2cc3ccccc3nc2-1 (configuration not stated) | Negative | –
2 | – | CC[C@@](O)(C(=O)NC(C)C)c1cc2n(c(=O)c1CO)Cc1cc3ccccc3nc1-2 | – | CC50 [3]: 5 µM
3 | 0.092 µM | O=c1c2cocc2c(O)c2n1Cc1cc3ccccc3nc1-2 | Negative | Radiation equivalent [4]: <100; Radiation equivalent [5]: 1000; Radiation equivalent [6]: 175
4 | 2.7 µM | CC[C@]1(O)c2cc3n(c(=O)c2COC1O)Cc1cc2ccccc2nc1-3 (some centres not stated) | Negative | Radiation equivalent [9]: <100; Radiation equivalent [10]: <100
5 | > 5.9 µM | CCC1(O)OCc2c1cc1n(c2=O)Cc2cc3ccccc3nc2-1 (configuration not stated) | – | CC50 [11]: Negative
6 | 0.094 µM | C=C1CC(CC)(c2cc3n(c(=O)c2C)Cc2cc4ccccc4nc2-3)OC1=O (configuration not stated) | – | Radiation equivalent [7]: <100; Radiation equivalent [12]: 1360; Radiation equivalent [13]: <100; Radiation equivalent [8]: <100; CC50 [11]: Negative
7 | 2.9 µM | CC[C@@]1(O)C(=O)SCc2c1cc1n(c2=O)Cc2cc3ccccc3nc2-1 | – | CC50 [11]: Negative
8 | > 5.9 µM | O=C1OCc2c1cc1n(c2=O)Cc2cc3ccccc3nc2-1 | Negative | –
9 | 0.59 µM | CC[C@H]1C(=O)OCc2c1cc1n(c2=O)Cc2cc3ccccc3nc2-1 | Negative | –

Row | SMILES | IC50 [1] | CC50 [2] | other results
10 | CC[C@@]1(OC(C)=O)C(=O)OCc2c1cc1n(c2=O)Cc2cc3ccccc3nc2-1 | 0.39 µM | Negative | –
11 | CC[C@@](O)(C(=O)O)c1cc2n(c(=O)c1CO)Cc1cc3ccccc3nc1-2 | 0.014 µM | – | CC50 [3]: 0.9 µM
12 | CC[C@@]1(O)C(=O)OCc2c1cc1n(c2=O)Cc2cc3ccccc3nc2-1 [CAMPTOTHECIN] | 0.014 µM | – | Radiation equivalent [7]: 342; Radiation equivalent [8]: 240
13 | CC[C@@]1(O)C(=O)NCc2c1cc1n(c2=O)Cc2cc3ccccc3nc2-1 | > 2 µM | Negative | Radiation equivalent [9]: <100; Radiation equivalent [10]: <100
